Assays:
Conditions in all cases: read-out: IZ
Escherichia coli [1] = assay: Antibacterial activity against Escherichia coli UPCC 1195 replicate 1 assessed as clearing zone at 30 ug after 24 to 48 hrs; type: functional
Procedure, shortened: (§1)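 Agar well diffusion. 0.1 mL of bacterial suspension in 0.1% peptone water is spread on prepoured nutrient agar and overlaid with melted NA cooled to 45 °C. Three equidistant 10 mm wells each receive 200 µL of sample in 95% EtOH. Plates are incubated at room temperature and read at 24–48 h. Clearing-zone diameters are measured in mm and averaged.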

Escherichia coli [2] = assay: Antibacterial activity against Escherichia coli UPCC 1195 replicate 2 assessed as clearing zone at 30 ug after 24 to 48 hrs; type: functional; procedure, shortened: as §1
Escherichia coli [3] = assay: Antibacterial activity against Escherichia coli UPCC 1195 replicate 3 assessed as clearing zone at 30 ug after 24 to 48 hrs; type: functional; procedure, shortened: as §1
Pseudomonas aeruginosa [4] = assay: Antibacterial activity against Pseudomonas aeruginosa UPCC 1244 replicate 1 assessed as clearing zone at 30 ug after 24 to 48 hrs; type: functional; procedure, shortened: as §1
Pseudomonas aeruginosa [5] = assay: Antibacterial activity against Pseudomonas aeruginosa UPCC 1244 replicate 2 assessed as clearing zone at 30 ug after 24 to 48 hrs; type: functional; procedure, shortened: as §1
Pseudomonas aeruginosa [6] = assay: Antibacterial activity against Pseudomonas aeruginosa UPCC 1244 replicate 3 assessed as clearing zone at 30 ug after 24 to 48 hrs; type: functional; procedure, shortened: as §1
Candida albicans [7] = assay: Antifungal activity against Candida albicans UPCC 2168 replicate 1 assessed as clearing zone at 30 ug after 24 to 48 hrs; type: functional
Procedure, shortened: (§2)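 Yeast is suspended in 0.1% peptone water, and 0.1 mL is spread on glucose yeast peptone agar with a GYP overlay at 45 °C. Three 10 mm wells per plate each get 200 µL of sample in 95% EtOH. Plates are incubated at room temperature and observed after 24–48 h. The mean clearing-zone diameter is recorded in mm.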

Candida albicans [8] = assay: Antifungal activity against Candida albicans UPCC 2168 replicate 2 assessed as clearing zone at 30 ug after 24 to 48 hrs; type: functional; procedure, shortened: as §2
Candida albicans [9] = assay: Antifungal activity against Candida albicans UPCC 2168 replicate 3 assessed as clearing zone at 30 ug after 24 to 48 hrs; type: functional; procedure, shortened: as §2
[10] = tested on: Trichophyton mentagrophytes; assay: Antifungal activity against Trichophyton mentagrophytes UPCC 4193 replicate 1 assessed as clearing zone at 30 ug after 3 to 5 days
[11] = tested on: Trichophyton mentagrophytes; assay: Antifungal activity against Trichophyton mentagrophytes UPCC 4193 replicate 2 assessed as clearing zone at 30 ug after 3 to 5 days
[12] = tested on: Trichophyton mentagrophytes; assay: Antifungal activity against Trichophyton mentagrophytes UPCC 4193 replicate 3 assessed as clearing zone at 30 ug after 3 to 5 days
Staphylococcus aureus = assay: Antibacterial activity against Staphylococcus aureus UPCC 1143 replicate 1 assessed as clearing zone at 30 ug after 24 to 48 hrs; type: functional
Procedure, shortened: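 Agar well diffusion. Microbe suspended in 0.1% peptone water; 0.1 mL spread on prepoured nutrient agar, overlaid with melted medium cooled to 45 °C. Three 10 mm wells per plate, 200 µL sample in 95% EtOH per well. Incubated at room temperature and read at 24–48 h. Clearing-zone diameter measured in mm.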

Bacillus subtilis = assay: Antibacterial activity against Bacillus subtilis UPCC 1149 replicate 1 assessed as clearing zone at 30 ug after 24 to 48 hrs; type: functional; procedure, shortened: as §1

| Structure (SMILES) | zone of inhibition at 30 µg/disc (Escherichia coli [1]) [mm] | zone of inhibition at 30 µg/disc (Escherichia coli [2]) [mm] | zone of inhibition at 30 µg/disc (Escherichia coli [3]) [mm] | zone of inhibition at 30 µg/disc (Pseudomonas aeruginosa [4]) [mm] | zone of inhibition at 30 µg/disc (Pseudomonas aeruginosa [5]) [mm] | zone of inhibition at 30 µg/disc (Pseudomonas aeruginosa [6]) [mm] | zone of inhibition at 30 µg/disc (Candida albicans [7]) [mm] | zone of inhibition at 30 µg/disc (Candida albicans [8]) [mm] | zone of inhibition at 30 µg/disc (Candida albicans [9]) [mm] | zone of inhibition at 30 µg/disc [10] [mm] | zone of inhibition at 30 µg/disc [11] [mm] | zone of inhibition at 30 µg/disc [12] [mm] | zone of inhibition at 30 µg/disc (Staphylococcus aureus) [mm] | zone of inhibition at 30 µg/disc (Bacillus subtilis) [mm] |
| --- | --- | --- | --- | --- | --- | --- | --- | --- | --- | --- | --- | --- | --- | --- |
| CC[C@@H]1O[C@H]1/C=C1/C(=O)C=C[C@@]1(O)CCCC[C@@H]1CCC(=O)O1 | 12 | 12 | 12 | 12 | 12 | 12 | 13 | 13 | 13 | 12 | 12 | 12 | – | – |
| C/C=C/C(=O)C[C@H]1C(=O)C=C[C@@]1(O)CCCC[C@@H]1CCC(=O)O1 | 12 | 12 | 12 | 12 | 12 | 12 | 13 | 13 | 13 | 13 | 13 | 13 | – | – |
| O=C(N[C@H](CO)[C@H](O)c1ccc([N+](=O)[O-])cc1)C(Cl)Cl [CHLORAMPHENICOL] | 23 | – | – | 14 | – | – | – | – | – | – | – | – | 25 | 20 |

— ChEMBL document CHEMBL1149834, “Chromomoric acid derivatives from Tectona philippinensis” (2008)
